IMP-1 inh: blocks Pseudomonas aeruginosa IMP-1 metallo-beta-lactamase; purified IMP-1, nitrocefin hydrolysis, epi-absorbance fluorescence; inhibition, % at 5.6 µM; 290,000 tested, 0.45% active;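 active means inhibition above the mean plus 3 SD of all compounds in the same screening run, cut at about 4.5% in these data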;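 further: 0% = IMP-1 with DMSO and 100% = DMSO wells lacking enzyme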
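System: Purified recombinant IMP-1 metallo-beta-lactamase enzyme | Measured by: Fluorescence quenching readout, ex 480/em 530 nm | Replication: Singlicate | Incubation: 15 min preincubation plus 25 min reaction at 25 °C | Evaluation: Percent inhibition from optical density relative to buffer-blank wells | Benchmarks: DMSO with and without IMP-1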
RAD54 branch: inhibitors of human RAD54 branch migration | Q92698 | RAD54 Holliday junction branch migration, FAM/BHQ fluorescence | inhibition, % at 10.4 µM | 360,000 tested, 0.14% active | AID 602329;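 active means mean normalized replicate activity at least 40 and at least half of replicates scoring 40 or more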;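 further: 0% = median of neutral control wells and 100% = median of positive control wells; inhibitors cause a drop in the FAM fluorescence signal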
Target sequence (Q92698 whole entry, looked up): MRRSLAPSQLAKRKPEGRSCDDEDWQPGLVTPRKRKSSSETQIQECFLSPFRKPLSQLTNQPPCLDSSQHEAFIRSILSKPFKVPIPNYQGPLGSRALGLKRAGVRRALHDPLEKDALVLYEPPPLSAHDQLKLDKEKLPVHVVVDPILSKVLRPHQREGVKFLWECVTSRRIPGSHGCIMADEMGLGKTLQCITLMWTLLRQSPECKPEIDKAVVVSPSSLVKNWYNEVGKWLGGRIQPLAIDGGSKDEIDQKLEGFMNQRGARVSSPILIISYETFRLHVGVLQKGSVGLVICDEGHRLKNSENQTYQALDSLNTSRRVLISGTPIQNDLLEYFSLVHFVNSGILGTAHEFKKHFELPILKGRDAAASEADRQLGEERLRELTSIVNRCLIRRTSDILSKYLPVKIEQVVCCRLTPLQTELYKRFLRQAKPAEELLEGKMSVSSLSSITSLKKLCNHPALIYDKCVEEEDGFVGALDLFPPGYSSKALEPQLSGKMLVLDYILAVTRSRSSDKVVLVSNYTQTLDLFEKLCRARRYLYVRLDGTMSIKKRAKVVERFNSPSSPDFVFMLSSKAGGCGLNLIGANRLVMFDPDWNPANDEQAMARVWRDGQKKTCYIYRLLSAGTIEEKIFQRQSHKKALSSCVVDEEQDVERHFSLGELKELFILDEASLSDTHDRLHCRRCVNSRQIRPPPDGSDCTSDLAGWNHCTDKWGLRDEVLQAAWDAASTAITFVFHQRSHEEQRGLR
DNA FID counter: displaces DNA intercalator in HCV helicase counter-screen | 290,000 tested, 0.17% active | AID 1845 | inhibition, % at 7.9 µM | DNA fluorescent intercalator displacement, fluorescence; in the data active means inhibition above about 37%;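 further: 0% = vehicle and 100% = reference compound; higher means more ethidium bromide displaced from hairpin DNA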
VIM-2 inh: blocks Pseudomonas aeruginosa VIM-2 metallo-beta-lactamase; purified VIM-2, nitrocefin hydrolysis, epi-absorbance fluorescence; inhibition, % at 5.6 µM; 290,000 tested, 0.89% active; AID 1527;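 active means inhibition above the mean of all tested compounds plus 3 SD, cutoff set per screening run, cut at about 7.5% in these data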;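 further: red hydrolysis product quenches plate fluorescence so inhibitors raise well fluorescence; 0% = enzyme with DMSO and 100% = DMSO without enzyme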
PvdQ acylase: P. aeruginosa PvdQ acylase inhibition; 340,000 tested, 0.063% active; purified PvdQ acylase, fluorescence plate reader; inhibition, % at 10 µM; in the data active means inhibition above about 30%, passing the limit was not always enough;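 further: 0% = vehicle neutral wells and 100% = reference inhibitor wells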
Numbers without * were called inactive. Rows were chosen to be rich in hits. Some 1% of all compounds tested hit in one or more screens of this group.

For COc1ccc(-n2nc3c(N4CCC(C(=O)NCCc5ccccc5C)CC4)nnc(C)c3c2C)cc1 the results were IMP-1 inh -3, RAD54 branch -1, DNA FID counter 8, VIM-2 inh -2 and PvdQ acylase 2.
`CCn1c(SCC(=O)N2CCN(c3ccccc3)CC2)nc2c(c1=O)SC(C)C2` (stereo not given) gave IMP-1 inh 4.9*, RAD54 branch 6, DNA FID counter -28, VIM-2 inh 0 and PvdQ acylase -15.
Screening COc1ccc(-c2cc(C(=O)Nc3cc(Cl)ccc3O)no2)cc1 returned IMP-1 inh 25*, RAD54 branch -1, DNA FID counter -2, VIM-2 inh -5 and PvdQ acylase -5.
Screening Cc1ccc(S(=O)(=O)Nc2ccc3c(c2)C(=O)N([C@@H](C)CO)C[C@@H](C)[C@@H](CN(C)CC2CCCCC2)OCCCC[C@H](C)O3)cc1 returned RAD54 branch 2.
For C[C@@H]1CN([C@H](C)CO)C(=O)Cc2cc(NS(=O)(=O)c3ccc(Cl)cc3)ccc2O[C@H]1CN(C)Cc1ccc2c(c1)OCO2 the results were RAD54 branch 16.
Screening Cc1nc2ccccc2c2oc(C(=O)N3CCC(C)CC3)cc12 returned IMP-1 inh 0, RAD54 branch 7, DNA FID counter -30, VIM-2 inh 11* and PvdQ acylase 1.
Cc1cc(=O)[nH]c(-n2[nH]c3c(c2=O)CCCC3)n1 was read as IMP-1 inh 14*, RAD54 branch -11, DNA FID counter 0, VIM-2 inh 1 and PvdQ acylase -11.
CC(C)NC(=O)N(C)C[C@H]1Oc2ncc(C#Cc3ccccc3F)cc2C(=O)N([C@H](C)CO)C[C@@H]1C was read as RAD54 branch 1.
`Cc1ccc(NC(=S)N(CCCN(C)C)Cc2cc3cc4c(cc3[nH]c2=O)OCO4)cc1` gave IMP-1 inh -3, DNA FID counter 38*, VIM-2 inh -2 and PvdQ acylase 2.
CCOC(=O)C1CCCN(C2=C(NS(=O)(=O)c3ccc(Br)cc3)C(=O)c3ccccc3C2=O)C1 (stereo not given) was read as IMP-1 inh 1, RAD54 branch 1, DNA FID counter -3, VIM-2 inh 8.2* and PvdQ acylase -14.
Screening Cc1cccn2c(=O)c3cc(S(=O)(=O)c4ccccc4)c(=N)n(Cc4cccnc4)c3nc12 returned IMP-1 inh -2, RAD54 branch -3, DNA FID counter -4, VIM-2 inh 10* and PvdQ acylase -13.
For O=C(NCCN1CCCCC1)[C@@H]1[C@@H](CO)[C@@H]2Cn3c(cccc3=O)[C@@H]2N1C(=O)C1CC1 the results were RAD54 branch -2.
CCC(=O)N/C(N)=N/c1nc(C)c2cc(C)c(C)cc2n1 was read as IMP-1 inh -1, RAD54 branch 8, DNA FID counter 7 and VIM-2 inh 10*.
Screening CC1Cc2nc(SCC(=O)N3CCN(c4ccccc4)CC3)n(CCc3ccccc3)c(=O)c2S1 (stereo not given) returned IMP-1 inh -3, RAD54 branch 11, DNA FID counter -27, VIM-2 inh -2 and PvdQ acylase 0.
For CCOC(=O)C1CCN(C(=O)c2cc3c(=O)n4cccc(C)c4nc3s2)CC1 the results were IMP-1 inh 0, RAD54 branch -3, DNA FID counter -35, VIM-2 inh 10* and PvdQ acylase -8.
COc1ccc(C(=O)c2cn[nH]c2-c2cc(C)ccc2O)cc1 was read as IMP-1 inh -2, RAD54 branch 3, DNA FID counter -12, VIM-2 inh -2 and PvdQ acylase -3.
For CC(NCCCOc1cccc2ccccc12)c1ccccc1 (stereo not given) the results were IMP-1 inh -2, RAD54 branch 16, DNA FID counter 34, VIM-2 inh -1 and PvdQ acylase -20.
`CCC(=O)Nc1ccc2c(c1)C(=O)N(C)C[C@@H](OC)[C@H](C)CN(C(=O)c1cnccn1)[C@@H](C)CO2` gave RAD54 branch 3.
C[C@@H]1CCCCO[C@H](CN(C)C)[C@@H](C)CN([C@@H](C)CO)C(=O)c2cc(NS(=O)(=O)c3ccc(Cl)cc3)ccc2O1 was read as RAD54 branch 4.
Screening Cc1cc(NCCN2CCCCC2)n2c(nc3ccccc32)c1C#N returned IMP-1 inh -2, DNA FID counter 5 and VIM-2 inh 8.7*.
For O=C(CCN1C(=O)/C(=C/c2ccccc2Cl)SC1=S)NN1CCOCC1 the results were IMP-1 inh 4.5*, RAD54 branch 7, DNA FID counter -10, VIM-2 inh 4 and PvdQ acylase -6.
`Cc1nn(CC(=O)N2CCN(C)CC2)c(=O)c2c1sc1ccccc12` gave IMP-1 inh -4, RAD54 branch 13, DNA FID counter 8, VIM-2 inh 11* and PvdQ acylase -9.
CN(C)C1CCN(Cc2cc(COCc3ccccc3)c3cccnc3c2O)C1 (stereo not given) was read as RAD54 branch -11 and PvdQ acylase -11.
COC(=O)C(CC#Cc1ccc2c(c1)[C@]1(C(=O)N2)[C@H](C(=O)NC[C@H](O)c2ccccc2)[C@H]2C(=O)O[C@H](c3ccccc3)[C@H](c3ccccc3)N2[C@@H]1c1ccccc1OCCO)C(=O)OC was read as RAD54 branch -11.
`C[C@H]1CCCCO[C@H](CN(C)S(=O)(=O)c2ccccc2)[C@@H](C)CN([C@@H](C)CO)C(=O)c2cc(NS(C)(=O)=O)ccc2O1` gave RAD54 branch 11.
Cc1cc(C)c2c(N)c3cccc(C)c3nc2n1 was read as IMP-1 inh -1, DNA FID counter 31, VIM-2 inh 18* and PvdQ acylase -12.
COCC(=O)OCC(=O)N1N=C(c2ccc(Cl)cc2)CC1c1ccco1 (stereo not given) was read as IMP-1 inh -1, DNA FID counter -29, VIM-2 inh 9.9* and PvdQ acylase 1.
C[C@@H]1CN([C@H](C)CO)C(=O)c2cc(NC(=O)Nc3ccc(C(F)(F)F)cc3)ccc2O[C@@H](C)CCCCO[C@H]1CN(C)Cc1ccc(C(=O)O)cc1 was read as RAD54 branch -3.
For COC(=O)c1ccc(NC(=O)c2ccc(C)cc2)o1 the results were IMP-1 inh 5.5*, RAD54 branch -9, DNA FID counter -4, VIM-2 inh -1 and PvdQ acylase -14.
Screening Cc1cccc(-n2c(-c3csc(C)c3)n[nH]c2=S)c1 returned IMP-1 inh -3, DNA FID counter -23, VIM-2 inh 7.7* and PvdQ acylase 6.
Cn1c(C(=O)N2CCN(Cc3ccccc3)CC2)cc2c(=O)n(C)c3ccccc3c21 was read as IMP-1 inh -2, RAD54 branch 23, DNA FID counter -10, VIM-2 inh 7 and PvdQ acylase -8.
`COc1ccc(OCC(=O)Nc2c(C(=O)N(CCN(C)C)Cc3ccco3)oc3ccccc23)cc1` gave IMP-1 inh -1, RAD54 branch 12, DNA FID counter 41*, VIM-2 inh 5 and PvdQ acylase -9.
`COC(=O)c1ccccc1NC(=O)c1sc(N)nc1C` gave IMP-1 inh -5, RAD54 branch -2, DNA FID counter -7, VIM-2 inh 10* and PvdQ acylase -3.
O=C(C1=NN[C@@H]2C(=O)N(c3cccc(F)c3)C(=O)[C@H]12)C(c1ccccc1)c1ccccc1 was read as IMP-1 inh 5.2*, DNA FID counter -35, VIM-2 inh -3 and PvdQ acylase -4.
